MrgX1 PAM = allosterically activates human MrgX1 receptor signaling; MrgX1-HEK293, Fluo-4 calcium flux, FDSS; hits give high values; B-score at 10 µM; hit rate 0.63% among 310,000; AID 588675;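 active = plate-corrected calcium response at least 3 library SD above typical, normal starting fluorescence, not activating the receptor alone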;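 note: compound read alongside a low EC10 to EC30 dose of BAM8-22 agonist; peak minus trough fluorescence over baseline measured at the second addition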
Target sequence (Q96LB2 whole entry, looked up): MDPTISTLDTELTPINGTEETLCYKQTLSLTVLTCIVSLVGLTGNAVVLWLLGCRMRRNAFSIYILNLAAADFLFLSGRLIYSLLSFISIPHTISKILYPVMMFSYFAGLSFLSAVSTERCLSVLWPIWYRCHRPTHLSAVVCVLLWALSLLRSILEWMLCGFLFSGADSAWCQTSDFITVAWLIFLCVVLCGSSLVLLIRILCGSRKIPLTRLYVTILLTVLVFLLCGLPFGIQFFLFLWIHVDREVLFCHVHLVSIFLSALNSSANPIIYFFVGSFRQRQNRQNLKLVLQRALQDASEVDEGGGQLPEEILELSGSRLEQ
RGS4 act = RGS4 potentiation or activation; HEK293 M3R/inducible RGS4, carbachol calcium flux Fluo4; hits give low values; B-score at 10 µM; hit rate 0.92% among 310,000;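 active = B-score of the integrated calcium signal more than 4 SD below the library mean, with starting fluorescence not abnormally high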;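 note: negative B-score means reduced calcium response which marks RGS4 activation or potentiation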
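System: HEK293 FlpIn-TREx cells, stable M3R, doxycycline-inducible RGS4. Timing: overnight RGS4 induction, 30 min dye load 37 °C, 20 min compound RT. Also added: carbachol, ECmax concentration. Measured by: Fluo4 fluorescence kinetic imaging of calcium. Evaluation: integrated calcium ratio converted to B score.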
RGS4 block = inhibitors of human RGS4. P49798. HEK293 M3R/RGS4 inducible, Fluo-4 calcium flux; hits give high values; triggered by carbachol at its EC20. B-score at 10 µM. hit rate 0.45% among 310,000. AID 463165;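 active = B-score, a plate-corrected calcium signal, over three deviations above library mean, with baseline fluorescence within five deviations of library mean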;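 note: RGS4 expression induced by doxycycline in cells with stable M3 receptor; B-score is computed from the integrated fluorescence ratio over baseline after carbachol; higher B-score means a larger calcium signal and so more RGS4 inhibition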
Target sequence (P49798 whole entry, looked up): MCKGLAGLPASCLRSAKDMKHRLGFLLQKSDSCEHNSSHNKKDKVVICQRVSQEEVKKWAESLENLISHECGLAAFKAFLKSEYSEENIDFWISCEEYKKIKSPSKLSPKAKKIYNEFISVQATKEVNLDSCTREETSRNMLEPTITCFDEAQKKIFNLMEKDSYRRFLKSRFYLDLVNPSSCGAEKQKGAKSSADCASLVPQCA
MrgX1 ag = human MrgX1 receptor agonism, primary screen | hit rate 0.44% among 310,000 | Q96LB2 | MrgX1-HEK293 cells, Fluo-4 calcium fluorescence, agonist mode; hits give high values | B-score at 10 µM;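 active = calcium response B-score plate-corrected fluorescence ratio at least 3 library SD, with starting fluorescence B-score inside 5 SD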
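Assay system: MrgX1-expressing HEK293 cells / Amount: fifteen thousand cells per well / Doses: test compound in the initial addition of three / Timing: cells plated overnight, dye loaded 0.5 h 37 °C, 0.5 h room temperature / Technique: kinetic calcium dye fluorescence, Fluo-4 NW / Control set: positive and negative controls per plate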
MrgX1 antagonist = blocks BAM8-22 activation of human MrgX1 receptor. Q96LB2. MRGX1-HEK293 calcium flux, Fluo-4, BAM8-22 antagonism; hits give low values. B-score at 10 µM. hit rate 1.3% among 310,000;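 active = calcium-response B-score plate-corrected more than 3 library SD below zero, starting fluorescence within 5 deviations, no agonist response on first addition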;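 note: peak minus trough fluorescence over baseline after final BAM8-22 challenge near maximal dose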
The depositor's hits bear a star; i = inactive; · = not tested or not shown. Compounds with a hit are over-represented: about 3.5% of the library has one in this group of screens.

SMILES	MrgX1 PAM	RGS4 act	RGS4 block	MrgX1 ag	MrgX1 antagonist
Cc1cc(N2CCN(c3ccccc3)CC2)nc(-c2ccccc2)n1	i	i	i	i	i
COc1ccc([N+](=O)[O-])c(S(=O)(=O)c2ccc(Cl)cc2)n1	i	i	i	i	-6.55*
CC[n+]1ccccc1/C=C1\Sc2ccc(C)cc2N1C	i	i	i	i	-8.37*
COc1cccc(-c2cc3c(-n4cccc4)ncnc3o2)c1	i	-7.12*	i	i	i
CCOc1cc(N(CC)CC)ccc1/C=C(/C#N)c1nc2ccccc2[nH]1	i	i	i	78.8*	i
COc1ccc(F)cc1S(=O)(=O)Nc1cc2c3c(c1)CCC(=O)N3CCC2	i	i	i	i	i
O=c1ccn([C@H]2C[C@H](O)[C@@H](CO)O2)c(=O)[nH]1	i	i	i	i	-6.84*
CCC1CN(C(=O)N2CCC(C(=O)NCc3ccco3)CC2)c2cc(C)ccc2O1 (stereo not given)	i	i	i	i	i
CCCc1cc(=O)oc2cc(C)cc(OCC(=O)NC(Cc3ccc(Cl)cc3)C(=O)O)c12 (stereo not given)	i	i	i	i	i
COc1cccc(/C=N/Nc2nc3ccccc3n3cnnc23)c1	i	i	i	i	i
COc1ccc(C(=O)CN2C(=O)NC3(CCCc4ccccc43)C2=O)cc1 (stereo not given)	i	-7.5*	i	i	i
OCCC1CN(Cc2nc3ccccc3s2)CCN1C1CCCCC1 (stereo not given)	i	i	i	i	-5.24*
C/C(Cl)=C/Cn1c(N2CCCC2)nc2c1c(=O)[nH]c(=O)n2C	i	i	i	i	i
Cc1ccc(S(=O)(=O)N(C)C)cc1NC(=S)NNC(=O)C(N)=O	i	i	i	i	i
CSc1nc2ccc(S(=O)(=O)N(C)C)cc2s1	i	i	i	i	i
Cc1cccc(NC(=O)c2csnn2)n1	i	i	i	i	i
CCN(CC(=O)Nc1c(F)cccc1F)C(=O)c1ccc(N2CCCCC2)c([N+](=O)[O-])c1	i	i	i	i	-4.64*
O=C(Nc1ccc(-c2cn3c(n2)SCC3)cc1)c1ccc2ccccc2n1	i	-7.38*	i	i	i
COc1ccc(CCNC(=O)COC(=O)/C=C/c2ccc(OC)c(OC)c2)cc1	i	i	i	i	-4.52*
N#C/C(=C\c1c(Cl)cccc1Cl)c1nc2ccccc2[nH]1	8.67*	i	i	i	i
COc1ccc(C(O)(CCc2ccccc2)CCN2CCCCC2)cc1 (stereo not given)	i	-8.88*	i	i	i
O=C(Nc1nc(-c2ccccc2)cs1)c1ccccc1NS(=O)(=O)c1ccc(F)cc1	i	-7.23*	i	i	i
O=C1CCCN1c1ccc(S(=O)(=O)NCc2ccc(F)cc2)cc1	i	i	i	i	i
COc1ccccc1NC(=O)/C(C#N)=C/c1cc([N+](=O)[O-])ccc1N1CCCC1	i	i	i	i	-6.62*
O=C(Nc1cccc(F)c1)/C(=C\c1cccnc1)NC(=O)c1cccs1	i	i	i	i	-5.53*
SMILES	MrgX1 PAM	RGS4 act	RGS4 block	MrgX1 ag	MrgX1 antagonist
COc1cc(/C=C2\SC(=S)N(C(C(=O)O)c3ccccc3)C2=O)ccc1O (stereo not given)	i	i	i	i	i
CN(C)c1ccc(/C=N/N=C(N)N)cc1[N+](=O)[O-]	i	i	i	36.7*	i
CCOc1ccc(C(=O)NCC(=O)N2CCN(C/C=C/c3ccccc3)CC2)cc1OCC	i	-7.16*	i	i	i
Cc1cc2occ(CC(=O)N(CC(C)C)c3c(N)n(Cc4ccccc4)c(=O)[nH]c3=O)c2cc1C	i	i	i	i	i
O=C(NCCO)Nc1ccc2nc(-c3ccco3)c(-c3ccco3)nc2c1	i	·	·	28.1*	i
C[N+](C)(C)CCCNC(=O)c1ccc(/C=N/O)nc1	i	i	i	i	-5.11*
Nc1cc(=O)[nH]c(SCC(=O)Nc2cccc(Cl)c2)n1	i	i	i	i	i
COC(=O)C(CC(=O)c1ccc(Br)cc1)n1ccnc1 (stereo not given)	·	i	6.64*	·	·
Cc1ccc(NC(=O)/C=C/C(=O)O)c([N+](=O)[O-])c1	i	i	i	i	i
Cc1ccc(C(C)C)c(OCC(O)CNC2CCCC2)c1 (stereo not given)	i	i	i	i	i
Cc1cc(C)c(C)c(S(=O)(=O)N2CCN(c3ccc(O)cc3)CC2)c1C	i	i	i	i	i
COc1ccc(CNC(=O)C(C)OC(=O)c2cccs2)cc1 (stereo not given)	i	i	i	i	i
O=C1C=CC(=O)N1CCNc1ncc(C(F)(F)F)cc1Cl	·	-7.94*	i	·	·
O=C1OC[C@H](Cc2ccc3c(c2)OCO3)/C1=C\c1ccc2c(c1)OCO2	i	i	i	i	-4.59*
Cc1cc(-n2cccn2)ccc1CN1CCN(CC(C)C)C(CCO)C1 (stereo not given)	i	-7.29*	i	i	i
COc1ccc(C(=O)C2CCCN(S(=O)(=O)N(C)C)C2)c(C)c1 (stereo not given)	i	i	i	i	i
O=C(NCCCN1CCCC1)c1ccc2c(c1)N(Cc1ccc(F)cc1)C(=O)c1ccccc1S2=O (stereo not given)	i	i	i	i	i
Cc1cccc(CN2C(=O)/C(=C\c3ccc(C(=O)NCCN4CCOCC4)cc3)Sc3ccccc32)c1	i	-7.32*	i	i	i
Cc1ccc(C(=O)N2CCCC(N3CCN(c4ccccc4C)CC3)C2)c(=O)[nH]1 (stereo not given)	i	i	i	i	i
CC(=O)OC(C[N+]1(C)CCCCCC1)c1ccccc1 (stereo not given)	i	-7.01*	i	i	i
Cc1cc(C)c(C#N)c(SCc2c(F)cccc2[N+](=O)[O-])n1	i	i	i	i	-5.74*
CCc1ccc(NS(=O)(=O)c2ccc3oc(=O)ccc3c2)cc1	i	i	i	i	i
COc1cccc(OC)c1CC1SC(=O)NC1=O (stereo not given)	i	i	i	i	i
Cc1ccnn1CCC(=O)N1CCCC(Nc2ccc(F)c(F)c2)C1 (stereo not given)	i	i	i	i	i
CN(Cc1ccccc1)C(NC(=O)c1ccccc1)C(Cl)(Cl)Cl (stereo not given)	i	i	i	i	i

Source: PubChem
